In ChEMBL document CHEMBL4342521 (J Med Chem, 2020):
Active and inactive are the calls of the source. The rule behind the calls is not given here.

Assays:
[1] = target: Histone deacetylase 7 (Homo sapiens, UniProt Q8WUI4); experiment: Inhibition of recombinant human N-terminal GST-tagged HDAC7 (518 to end residues) expressed in baculovirus infected Sf9 cells using Boc-Lys (trifluoroacetyl)-AMC as substrate preincubated for 1 hr followed by substrate addition and measured after 2 hrs by fluorescence based micro plate reader analysis
Histone deacetylase 7, sequence (Q8WUI4 whole entry): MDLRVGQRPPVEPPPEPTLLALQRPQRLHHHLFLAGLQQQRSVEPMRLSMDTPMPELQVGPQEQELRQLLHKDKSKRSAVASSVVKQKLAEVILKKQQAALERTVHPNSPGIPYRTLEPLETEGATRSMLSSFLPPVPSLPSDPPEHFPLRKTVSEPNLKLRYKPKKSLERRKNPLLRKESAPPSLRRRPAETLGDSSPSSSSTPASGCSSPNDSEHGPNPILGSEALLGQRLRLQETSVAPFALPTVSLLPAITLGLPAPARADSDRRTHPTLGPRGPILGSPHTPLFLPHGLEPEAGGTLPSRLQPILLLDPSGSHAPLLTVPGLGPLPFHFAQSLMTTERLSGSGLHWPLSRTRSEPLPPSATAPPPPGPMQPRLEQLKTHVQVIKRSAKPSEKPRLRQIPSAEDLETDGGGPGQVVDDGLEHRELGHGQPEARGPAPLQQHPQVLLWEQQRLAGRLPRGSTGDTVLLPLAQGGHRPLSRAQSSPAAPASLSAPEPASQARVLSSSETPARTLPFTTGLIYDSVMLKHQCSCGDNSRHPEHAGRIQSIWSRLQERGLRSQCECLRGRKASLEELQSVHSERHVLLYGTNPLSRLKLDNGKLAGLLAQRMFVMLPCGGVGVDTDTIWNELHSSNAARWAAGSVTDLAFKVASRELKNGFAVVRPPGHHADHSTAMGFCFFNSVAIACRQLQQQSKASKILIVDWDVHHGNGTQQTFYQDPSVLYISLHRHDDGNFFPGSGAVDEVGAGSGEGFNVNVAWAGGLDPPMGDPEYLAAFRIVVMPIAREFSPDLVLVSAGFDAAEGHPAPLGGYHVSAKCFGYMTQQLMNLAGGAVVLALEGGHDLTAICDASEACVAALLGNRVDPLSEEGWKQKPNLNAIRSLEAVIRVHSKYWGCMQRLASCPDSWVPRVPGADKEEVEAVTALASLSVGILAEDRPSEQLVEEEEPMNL

[2] = target: 72 kDa type IV collagenase (Homo sapiens) (UniProt P08253); experiment: Inhibition of MMP-2 (unknown origin) at 10 to 50 uM incubated for 10 to 15 mins and measured after 2 hrs by fluorescence based assay
72 kDa type IV collagenase (Homo sapiens), sequence (P08253 110-660 limits assumed): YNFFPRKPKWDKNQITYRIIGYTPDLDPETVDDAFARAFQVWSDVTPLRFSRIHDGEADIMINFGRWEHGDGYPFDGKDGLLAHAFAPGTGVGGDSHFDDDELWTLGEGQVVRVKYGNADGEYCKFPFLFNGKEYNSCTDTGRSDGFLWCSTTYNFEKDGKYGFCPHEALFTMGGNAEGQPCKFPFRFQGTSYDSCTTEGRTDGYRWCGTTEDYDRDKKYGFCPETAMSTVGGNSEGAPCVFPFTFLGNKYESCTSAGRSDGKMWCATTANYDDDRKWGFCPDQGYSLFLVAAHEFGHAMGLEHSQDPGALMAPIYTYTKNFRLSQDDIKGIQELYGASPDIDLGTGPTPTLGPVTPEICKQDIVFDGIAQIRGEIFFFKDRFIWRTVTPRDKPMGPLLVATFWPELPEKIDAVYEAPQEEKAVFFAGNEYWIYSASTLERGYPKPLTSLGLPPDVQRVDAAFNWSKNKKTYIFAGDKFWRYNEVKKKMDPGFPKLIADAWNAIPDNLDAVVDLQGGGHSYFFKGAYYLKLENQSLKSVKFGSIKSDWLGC
In short: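 MMP-2/MMP-9 in activation buffer with test agent (final 50 and 10 μM), 10–15 min incubation, then fluorogenic substrate added. Incubated 2 h at 37 °C; fluorescence read at 320/405 nm. Kit MMP inhibitor was the positive control.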

[3] = target: Aminopeptidase N (Sus scrofa) (UniProt P15145); experiment: Inhibition of porcine kidney microsomal APN at 10 uM using L-leucine-p-nitroanilide as substrate preincubated for 5 mins followed by substrate addition and measured after 30 mins by microplate reader analysis; assay type: subcellular; conditions: Sus scrofa domesticus
Aminopeptidase N (Sus scrofa), sequence (P15145 whole entry): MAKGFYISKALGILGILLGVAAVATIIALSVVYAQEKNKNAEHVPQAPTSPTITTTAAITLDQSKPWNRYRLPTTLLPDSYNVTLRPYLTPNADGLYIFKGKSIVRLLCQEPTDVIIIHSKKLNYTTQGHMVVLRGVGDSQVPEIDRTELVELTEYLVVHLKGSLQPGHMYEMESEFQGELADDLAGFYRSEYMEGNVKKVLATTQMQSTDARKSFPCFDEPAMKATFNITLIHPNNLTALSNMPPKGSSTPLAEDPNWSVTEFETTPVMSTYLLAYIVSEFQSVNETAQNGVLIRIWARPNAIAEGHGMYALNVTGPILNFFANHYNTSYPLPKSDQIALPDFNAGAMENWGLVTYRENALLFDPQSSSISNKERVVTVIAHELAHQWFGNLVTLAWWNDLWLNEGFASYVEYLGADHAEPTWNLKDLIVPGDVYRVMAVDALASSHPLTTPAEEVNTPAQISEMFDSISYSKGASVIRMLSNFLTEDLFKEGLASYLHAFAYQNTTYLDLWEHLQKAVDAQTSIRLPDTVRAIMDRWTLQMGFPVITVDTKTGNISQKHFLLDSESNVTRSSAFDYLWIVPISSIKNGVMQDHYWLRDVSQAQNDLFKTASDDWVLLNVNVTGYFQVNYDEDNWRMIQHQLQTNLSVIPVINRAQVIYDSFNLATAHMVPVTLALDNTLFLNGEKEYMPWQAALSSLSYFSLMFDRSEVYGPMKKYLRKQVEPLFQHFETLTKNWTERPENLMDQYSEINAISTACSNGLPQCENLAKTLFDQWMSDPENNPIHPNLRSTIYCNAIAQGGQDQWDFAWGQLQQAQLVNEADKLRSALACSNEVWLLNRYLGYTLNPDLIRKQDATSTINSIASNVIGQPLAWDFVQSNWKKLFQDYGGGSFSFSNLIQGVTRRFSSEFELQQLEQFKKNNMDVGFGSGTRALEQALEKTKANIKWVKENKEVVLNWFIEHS
In short: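 Porcine kidney microsomal aminopeptidase (CD13) with test agent (final 50 and 10 μM; bestatin 10 μM as reference), 5 min, then L-leucine-p-nitroanilide added. Incubated 30 min at 37 °C; absorbance read at 405 nm.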

[4] = tested on: SW-620; experiment: Antiproliferative activity against human SW620 cells assessed as reduction in cell viability after 48 hrs by CellTiter-Blue assay; assay type: functional; conditions: SW-620, 48 h, read-out: LC50 (the source's name)
In short: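 NCI-60 panel lines grown in RPMI1640 with 10% FBS at 37 °C, 5% CO₂. Seeded at 5,000–10,000 cells/well and pre-incubated overnight. Exposed for 48 h to six 10-fold dilutions (top final 10 μM), with a time-zero plate read at dosing. CellTiter-Blue (0.125 mg/mL) for 2–4 h, fluorescence 560/590 nm, triplicate curves.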

[5] = tested on: SF-268; experiment: Antiproliferative activity against human SF268 cells assessed as reduction in cell viability after 48 hrs by CellTiter-Blue assay; assay type: functional; conditions: SF-268, 48 h, read-out: LC50 (the source's name)
In short: (§1)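 Cells grown in RPMI1640 with 10% FBS at 37 °C, 5% CO₂. 5,000–10,000 cells/well were pre-incubated overnight, and a time-zero CellTiter-Blue read was taken. Six 10-fold dilutions (top final 10 μM) were applied for 48 h, followed by 0.125 mg/mL CellTiter-Blue for 2–4 h. Resorufin fluorescence was read at ex 560/em 590 nm. […] Triplicates.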

[6] = tested on: SF-295; experiment: Antiproliferative activity against human SF295 cells assessed as reduction in cell viability after 48 hrs by CellTiter-Blue assay; assay type: functional; conditions: SF-295, 48 h, read-out: LC50 (the source's name); in short: as §1
[7] = tested on: M14; experiment: Antiproliferative activity against human M14 cells assessed as reduction in cell viability after 48 hrs by CellTiter-Blue assay; assay type: functional; conditions: M14, 48 h, read-out: LC50 (the source's name); in short: as §1
[8] = tested on: SK-OV-3; experiment: Antiproliferative activity against human SKOV3 cells assessed as reduction in cell viability after 48 hrs by CellTiter-Blue assay; assay type: functional; conditions: SK-OV-3, 48 h, read-out: LC50 (the source's name); in short: as §1
[9] = tested on: MDA-MB-231; experiment: Antiproliferative activity against human MDA-MB-231 cells assessed as reduction in cell viability after 48 hrs by CellTiter-Blue assay; assay type: functional; conditions: MDA-MB-231, 48 h, read-out: LC50 (the source's name); in short: as §1
[10] = tested on: MDA-MB-468; experiment: Antiproliferative activity against human MDA-MB-468 cells assessed as reduction in cell viability after 48 hrs by CellTiter-Blue assay; assay type: functional; conditions: MDA-MB-468, 48 h, read-out: LC50 (the source's name); in short: as §1
[11] = tested on: HL-60; experiment: Antiproliferative activity agaisnt p53 null human HL60 cells at 10 uM after 48 hrs by CellTiter-blue assay; assay type: functional, cell-based
[12] = tested on: U-937; experiment: Antiproliferative activity agaisnt p53 null human U937 cells at 10 uM after 48 hrs by CellTiter-blue assay; assay type: functional, cell-based
[13] = tested on: MV4-11; experiment: Down regulation of FTL3 in human MV4-11 cells harboring wild type p53/FLT3-ITD mutant at 50 to 200 nM after 24 hrs by Western blot analysis; assay type: functional, cell-based
In short: (§2)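 Cells (1,500,000 per well) grown 12 h, then drug-treated as specified. Lysed in RIPA buffer, sonicated, centrifuged, protein normalized by BCA. Run on 4–12% Bis-Tris gels in MES, transferred, probed overnight at 4 °C with primary antibodies at 1/1000. Actin served as reference for LC3-II quantitation.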

[14] = tested on: MV4-11; experiment: Induction of apoptosis in human MV4-11 cells harboring wild type p53/FLT3-ITD mutant assessed as XIAP degradation at 50 to 200 nM after 24 hrs by Western blot analysis; assay type: functional, cell-based; in short: as §2
[15] = tested on: MV4-11; experiment: Induction of apoptosis in human MV4-11 cells harboring wild type p53/FLT3-ITD mutant assessed as upregulation of P21WAF1/Cip1 expression at 50 to 200 nM after 24 hrs by Western blot analysis; assay type: functional, cell-based; in short: as §2
[16] = tested on: MV4-11; experiment: Inhibition of MDM2 degradation in human MV4-11 cells harboring wild type p53/FLT3-ITD mutant at 100 nM after 12 hrs in presence of MDM2 inhibitor RG7388 by Western blot analysis relative to control; assay type: functional; conditions: MV4-11, 12 h; in short: as §2
[17] = tested on: HL-60; experiment: Effect on XIAP protein degradation in p53 null human HL60 cells harboring wild type FLT3 at 50 to 200 nM after 24 hrs by Western blot analysis; assay type: functional, cell-based; in short: as §2
[18] = tested on: RS4-11; experiment: Down regulation of STAT5 expression in human RS4:11 cells harboring wild type p53/FLT3 assessed as cleavage of pro-caspase 3 at 50 to 200 nM after 24 hrs by Western blot analysis; assay type: functional, cell-based; in short: as §2

`CCCNNC(=O)/C=C/c1ccc(CNCCc2c(C)[nH]c3ccccc23)cc1.O=C(O)C(F)(F)F` was tested, and the IC50 [1] was > 10 µM, the inhibition [2] was “inactive” and the inhibition [3] was “inactive”. For the same molecule, the CC50 [4] was > 10 µM, the CC50 [5] was > 10 µM and the CC50 [6] was > 10 µM. For the same molecule, the CC50 [7] was > 10 µM, the CC50 [8] was > 10 µM and the CC50 [9] was > 10 µM. The CC50 [10] was > 10 µM, the Activity [11] was “Active” and the Activity [12] was “Active”. The Activity [13] was “Active”, the Activity [14] was “Active” and the Activity [15] was “Active”. For the same molecule, the inhibition at 0.1 µM [16] was 100%, the Activity [17] was “Active” and the Activity [18] was “inactive”.
